Laboratory results as given in ChEMBL document CHEMBL2311383, “Discovery of piperazin-1-ylpyridazine-based potent and selective stearoyl-CoA desaturase-1 inhibitors for the treatment of obesity and metabolic syndrome” (J Med Chem, 2013).
The source made the active and inactive calls. The rule behind the calls is not given here.

How the values were obtained:
[1] = target: Acyl-CoA (8-3)-desaturase (Rattus norvegicus) (UniProt Q920R3); assay: Inhibition of delta5 desaturase in Sprague-Dawley rat liver microsome at 10 uM; assay type: microsomes
[2] = Clearance in Lewis rat at 1 mg/kg, iv; assay type: ADME, organism-based; set-up: dose 1 mg/kg, route intravenous; conditions: in vivo
Summary of the method: (§1)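 Lewis rats, IV 3 mg/kg and PO 10 mg/kg unless otherwise stated (some at PO 5 mg/kg, IV 1 mg/kg, or IV 1/PO 2 mg/kg). At least two rats IV, three rats PO, averaged. Plasma t1/2 (h), AUC 0–∞ (μM·h), Vss (L/kg), clearance ((L/h)/kg), Cmax (μM), Tmax (h), oral bioavailability (%).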

Rattus norvegicus [3] = assay: In vivo inhibition of SCD1 in Lewis rat liver microsome at 15 mg/kg, ip administered qd for 2 days; assay type: functional; conditions: 48 h, route intraperitoneal
Summary of the method: (§2)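 Lewis rats fed high-carbohydrate diet for one week, fasted 4 h, then dosed orally (0.1–1 mg/kg in 0.2% Tween 20/1% CMC; n = 4), killed 4 h later; ip arm 15 mg/kg once daily for two days. Liver microsomes prepared, SCD1 activity measured by tritiated water release from [9,10-3H]stearoyl-CoA. Mean ± SD of at least four rats.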

Rattus norvegicus [4] = assay: In vivo inhibition of SCD1 in Zucker-Fatty rat assessed as reduction of C18 plasma desaturation index at 1 mg/kg, po bid administered for 15 weeks; assay type: functional; conditions: 2520 h
Summary of the method: (§3)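 Plasma from Zucker fatty rats after 15 weeks oral 1 mg/kg twice daily. Lipids extracted by modified Folch, classes separated by TLC, hydrolyzed, derivatized and analyzed by GC against an internal standard. Desaturation index is the […] ratio for C16 and C18; n = 12, mean ± SEM.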

Rattus norvegicus [5] = assay: Antiobesity activity in Zucker-Fatty rat assessed as reduction in bone mineral content at 1 mg/kg, po bid administered for 15 weeks; assay type: functional, organism-based; set-up: dose 1 mg/kg
Summary of the method: (§4)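 Male Zucker fa/fa rats, 20 weeks old, chow ad libitum, 24 per group. Dosed orally twice daily (10 a.m., 4 p.m.) at 1 mg/kg for 15 weeks, suspended in 1% CMC/0.1% Tween 20/10% propylene glycol/water; vehicle controls. Body weight taken daily, change from day 0 over 12 weeks. At end: epididymal, retroperitoneal and mesenteric fat pads weighed; DEXA of carcass BMC, lean and fat mass; fat % = FM/(BMC+LM+FM); n = 12, mean ± SEM.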

[6] = Metabolic stability in rat liver microsome after 30 mins by LC/MS/MS analysis; assay type: ADME; conditions: liver microsomes, read-out: Stability
Summary of the method: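 Compound incubated 30 min with rat liver microsomes; percent parent remaining by LC/MS/MS.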

[7] = Oral bioavailability in Lewis rat at 10 mg/kg; assay type: ADME, organism-based; conditions: in vivo; summary of the method: as §1
Rattus norvegicus [8] = assay: Antiobesity activity in Zucker-Fatty rat assessed as reduction in combined visceral fat weight at 1 mg/kg, po bid administered for 15 weeks relative to vehicle-treated control; assay type: functional; set-up: scale not given: the % may be the effect or the level left; summary of the method: as §4
Rattus norvegicus [9] = assay: In vivo inhibition of SCD1 in po dosed Lewis rat liver microsome at 0.1 to 1 mg/kg after 4 hrs; assay type: functional, organism-based; summary of the method: as §2
[10] = Tmax in Lewis rat at 10 mg/kg, po; assay type: ADME, organism-based; set-up: dose 10 mg/kg, route oral; conditions: in vivo; summary of the method: as §1
Rattus norvegicus [11] = assay: Antiobesity activity in Zucker-Fatty rat assessed as reduction in body fat percentage at 1 mg/kg, po bid administered for 15 weeks relative to vehicle-treated control; assay type: functional; set-up: scale not given: the % may be the effect or the level left; summary of the method: as §4
Rattus norvegicus [12] = assay: Antiobesity activity in Zucker-Fatty rat assessed as reduction in lean mass at 1 mg/kg, po bid administered for 15 weeks; assay type: functional, organism-based; set-up: dose 1 mg/kg; summary of the method: as §4
Rattus norvegicus [13] = assay: Antiobesity activity in Zucker-Fatty rat assessed as reduction in total body weight at 1 mg/kg, po bid administered upto 12 weeks relative to vehicle-treated control; assay type: functional; set-up: scale not given: the % may be the effect or the level left; summary of the method: as §4
[14] = Half life in Lewis rat at 1 mg/kg, iv; assay type: ADME, organism-based; set-up: dose 1 mg/kg, route intravenous; conditions: in vivo; summary of the method: as §1
Acyl-CoA desaturase 1 = target: T1, Acyl-CoA desaturase 1 (Mus musculus, UniProt P13516); assay: Inhibition of SCD1 in ICR mouse liver microsome using [9,10 3H]- stearoyl-Coenzyme A substrate assessed as decreased production of tritiated water after 20 min by scintillation counting analysis
T1 sequence (P13516 whole entry): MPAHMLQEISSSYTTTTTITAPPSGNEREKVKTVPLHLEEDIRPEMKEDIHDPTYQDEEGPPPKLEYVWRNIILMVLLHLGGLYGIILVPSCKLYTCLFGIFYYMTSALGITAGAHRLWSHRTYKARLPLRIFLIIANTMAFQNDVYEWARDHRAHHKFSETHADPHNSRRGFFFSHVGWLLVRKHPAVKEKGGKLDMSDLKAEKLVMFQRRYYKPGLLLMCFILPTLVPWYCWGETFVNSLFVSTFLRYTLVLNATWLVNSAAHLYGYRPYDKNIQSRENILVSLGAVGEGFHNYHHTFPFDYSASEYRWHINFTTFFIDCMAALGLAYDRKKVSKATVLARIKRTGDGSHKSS

[15] = Apparent permeability from apical to basolateral side in human Caco2 cells; assay type: ADME, cell-based; conditions: Caco-2
Summary of the method: (§5)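 Caco-2 monolayers; apparent permeability a-to-b and b-to-a reported in 10⁻⁶ cm/s.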

[16] = target: Acyl-CoA 6-desaturase (Rattus norvegicus) (UniProt Q9Z122); assay: Inhibition of delta6 desaturase in Sprague-Dawley rat liver microsome using cis,cis-9,12-octadecadienoic acid substrate at 10 uM
Rattus norvegicus [17] = assay: In vivo inhibition of SCD1 in Zucker-Fatty rat assessed as reduction of C16 plasma desaturation index at 1 mg/kg, po bid administered for 15 weeks; assay type: functional; conditions: 2520 h; summary of the method: as §3
[18] = Cmax in Lewis rat at 10 mg/kg, po; assay type: ADME, organism-based; set-up: dose 10 mg/kg, route oral; conditions: in vivo; summary of the method: as §1
Rattus norvegicus [19] = assay: Antiobesity activity in Zucker-Fatty rat assessed as reduction in fat mass at 1 mg/kg, po bid administered for 15 weeks; assay type: functional; set-up: scale not given: the % may be the effect or the level left; summary of the method: as §4
Rattus norvegicus [20] = assay: In vivo inhibition of SCD1 in po dosed Lewis rat liver microsome after 4 hrs; assay type: functional; summary of the method: as §2
[21] = Apparent permeability from basolateral to apical side in human Caco2 cells; assay type: ADME, cell-based; conditions: Caco-2; summary of the method: as §5
[22] = Volume of distribution at steady state in Lewis rat at 1 mg/kg, iv; assay type: ADME, organism-based; set-up: dose 1 mg/kg, route intravenous; conditions: in vivo, read-out: Vdss; summary of the method: as §1
[23] = Clearance in Lewis rat at 3 mg/kg, iv; assay type: ADME, organism-based; set-up: dose 3 mg/kg, route intravenous; conditions: in vivo; summary of the method: as §1
[24] = Volume of distribution at steady state in Lewis rat at 3 mg/kg, iv; assay type: ADME, organism-based; set-up: dose 3 mg/kg, route intravenous; conditions: in vivo, read-out: Vdss; summary of the method: as §1
[25] = Half life in Lewis rat at 3 mg/kg, iv; assay type: ADME, organism-based; set-up: dose 3 mg/kg, route intravenous; conditions: in vivo; summary of the method: as §1
[26] = Tmax in Lewis rat at 2 mg/kg, po; assay type: ADME, organism-based; set-up: dose 2 mg/kg, route oral; conditions: in vivo; summary of the method: as §1
[27] = Oral bioavailability in Lewis rat at 2 mg/kg; assay type: ADME, organism-based; conditions: in vivo; summary of the method: as §1
[28] = Cmax in Lewis rat at 2 mg/kg, po; assay type: ADME, organism-based; set-up: dose 2 mg/kg, route oral; conditions: in vivo; summary of the method: as §1
[29] = AUC (0 to infinity) in Lewis rat at 2 mg/kg, po; assay type: ADME, organism-based; set-up: time infinity, dose 2 mg/kg, route oral; conditions: plasma; summary of the method: as §1
[30] = AUC (0 to infinity) in Lewis rat at 1 mg/kg, iv; assay type: ADME, organism-based; set-up: time infinity, dose 1 mg/kg, route intravenous; conditions: plasma; summary of the method: as §1

Chain of Acyl-CoA (8-3)-desaturase (Rattus norvegicus) (Q920R3 whole entry, looked up): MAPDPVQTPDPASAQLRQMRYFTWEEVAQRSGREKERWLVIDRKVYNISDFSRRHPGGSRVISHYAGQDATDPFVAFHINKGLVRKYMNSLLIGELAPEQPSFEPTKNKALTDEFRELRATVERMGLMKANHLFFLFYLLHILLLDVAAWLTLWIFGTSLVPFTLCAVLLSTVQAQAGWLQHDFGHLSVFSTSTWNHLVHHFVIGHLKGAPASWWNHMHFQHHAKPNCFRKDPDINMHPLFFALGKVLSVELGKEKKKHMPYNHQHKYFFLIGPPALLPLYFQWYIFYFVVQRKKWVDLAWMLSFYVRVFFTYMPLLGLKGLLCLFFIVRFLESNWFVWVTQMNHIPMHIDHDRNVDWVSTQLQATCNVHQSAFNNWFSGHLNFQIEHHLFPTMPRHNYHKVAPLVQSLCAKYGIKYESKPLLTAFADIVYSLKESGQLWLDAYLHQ
Chain of Acyl-CoA 6-desaturase (Rattus norvegicus) (Q9Z122 whole entry, looked up): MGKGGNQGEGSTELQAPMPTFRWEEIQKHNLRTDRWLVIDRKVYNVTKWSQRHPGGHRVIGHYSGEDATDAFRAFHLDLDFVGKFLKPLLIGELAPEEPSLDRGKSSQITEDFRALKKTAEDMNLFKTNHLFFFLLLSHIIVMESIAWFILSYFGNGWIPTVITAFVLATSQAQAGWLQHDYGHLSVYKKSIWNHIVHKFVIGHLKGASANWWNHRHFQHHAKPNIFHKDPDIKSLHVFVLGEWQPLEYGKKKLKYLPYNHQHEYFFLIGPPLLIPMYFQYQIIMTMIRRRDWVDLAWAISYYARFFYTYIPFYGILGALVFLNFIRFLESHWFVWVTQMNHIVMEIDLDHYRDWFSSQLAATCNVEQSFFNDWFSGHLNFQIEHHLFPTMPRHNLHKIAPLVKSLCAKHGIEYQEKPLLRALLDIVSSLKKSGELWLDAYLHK

| inhibition [1] | clearance [2] [mL/min/kg] | remaining at 0.5 h [6] [%] | bioavailability [7] [%] | Tmax [10] [h] | half-life [14] [h] | IC50 (Acyl-CoA desaturase 1) [nM] | Papp A→B [15] [×10⁻⁶ cm/s] | inhibition [16] | Cmax [18] [nM] | Papp B→A [21] [×10⁻⁶ cm/s] | Vd [22] [L/kg] | clearance [23] [mL/min/kg] | Vd [24] [L/kg] | half-life [25] [h] | Structure (SMILES) | inhibition in vivo at 15 mg/kg (Rattus norvegicus [3]) [%] | further results |
| --- | --- | --- | --- | --- | --- | --- | --- | --- | --- | --- | --- | --- | --- | --- | --- | --- | --- |
| inactive | 21.7 | 74 | 49 | 3.3 | 1.6 | 14 | 30 | inactive | 900 | 30 | 2.7 |  |  |  | O=C(NCCC1CC1)c1ccc(N2CCN(C(=O)c3cc(F)ccc3C(F)(F)F)CC2)nn1 | > 60 | inhibition in vivo at 1 mg/kg (Rattus norvegicus [4]): 61%; Activity (Rattus norvegicus [5]): inactive; Activity (Rattus norvegicus [8]): 24%; inhibition (Rattus norvegicus [9]): Dose-dependent effect; Activity (Rattus norvegicus [11]): 9%; Activity (Rattus norvegicus [12]): inactive; Activity (Rattus norvegicus [13]): 36%; inhibition in vivo at 1 mg/kg (Rattus norvegicus [17]): 73%; Activity (Rattus norvegicus [19]): 20%; ED50 (Rattus norvegicus [20]): 0.8 mg/kg |
| inactive |  | 63 | 42 | 3.3 |  | 42 | 22 | inactive | 1900 | 23 |  | 4.67 | 0.7 | 1.8 | O=C(CNC(=O)c1ccc(N2CCN(C(=O)c3ccccc3C(F)(F)F)CC2)nn1)c1ccccc1 | > 60 |  |
| inactive |  | 69 | 30 | 2.3 |  | 12 | 32 | inactive | 500 | 30 |  | 14.3 | 1.6 | 1.8 | O=C(NCCC1CC1)c1ccc(N2CCN(C(=O)c3cc(Cl)ccc3C(F)(F)F)CC2)nn1 | > 60 |  |
| inactive | 21.7 | 92 |  |  | 1.1 | 11 | 25 | inactive |  | 23 | 1.8 |  |  |  | O=C(Nc1nc2ccccc2[nH]1)c1ccc(N2CCN(C(=O)c3ccccc3C(F)(F)F)CC2)nn1 | < 30 | Tmax [26]: 0.5 h; bioavailability [27]: 19%; Cmax [28]: 70 nM; AUC(0-inf) [29]: 0.6 µM·h; AUC(0-inf) [30]: 1.6 µM·h |
